The values below come from ChEMBL document CHEMBL1799968, “Dimethyl-diphenyl-propanamide derivatives as nonsteroidal dissociated glucocorticoid receptor agonists” (J Med Chem, 2010).

Experiment [1] concerns the target T1, Glucocorticoid receptor (Homo sapiens, UniProt P04150).
T1 sequence (P04150 whole entry): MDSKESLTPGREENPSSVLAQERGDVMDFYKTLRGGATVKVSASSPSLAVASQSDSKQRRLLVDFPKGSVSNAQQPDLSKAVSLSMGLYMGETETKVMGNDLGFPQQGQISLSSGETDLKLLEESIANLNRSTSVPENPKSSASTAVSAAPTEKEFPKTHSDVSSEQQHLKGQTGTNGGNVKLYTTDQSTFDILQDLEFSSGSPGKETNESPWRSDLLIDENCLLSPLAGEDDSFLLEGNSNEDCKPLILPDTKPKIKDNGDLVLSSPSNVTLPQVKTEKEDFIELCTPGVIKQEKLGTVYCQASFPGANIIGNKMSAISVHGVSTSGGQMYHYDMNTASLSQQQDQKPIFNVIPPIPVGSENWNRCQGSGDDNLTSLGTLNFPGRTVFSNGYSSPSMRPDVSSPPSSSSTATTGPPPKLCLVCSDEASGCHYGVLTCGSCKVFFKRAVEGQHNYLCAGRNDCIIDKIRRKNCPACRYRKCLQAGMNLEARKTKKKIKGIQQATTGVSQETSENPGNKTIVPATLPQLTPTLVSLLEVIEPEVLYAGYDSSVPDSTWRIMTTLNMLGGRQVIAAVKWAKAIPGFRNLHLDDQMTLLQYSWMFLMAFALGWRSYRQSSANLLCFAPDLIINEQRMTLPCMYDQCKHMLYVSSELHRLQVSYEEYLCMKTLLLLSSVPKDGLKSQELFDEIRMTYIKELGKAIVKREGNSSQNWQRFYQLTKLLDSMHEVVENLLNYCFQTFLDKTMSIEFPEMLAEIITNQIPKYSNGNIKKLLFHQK
Nature of the experiment: Transrepression activity of glucocorticoid receptor in human A549 cells expressing AP-1 assessed as inhibition of PMA-induced AP-1 activity by luciferase reporter gene assay. It is filed as cell-based. In general terms: Reporter assays use an easily measured gene product as a stand-in for the process of interest.

Experiment [2] addresses T1, Glucocorticoid receptor. Nature of the experiment: Transactivation activity of glucocorticoid receptor ligand binding domain expressed in human NP-1 Hela cells co-expressing GAL4 DNA binding domain by luciferase reporter gene assay. The experiment is classed as cell-based.
Experiment [3] is described as follows: Selectivity ratio of Ki of GRapha to Ki of progesterone receptor.
Experiment [4] has as its target T1, Glucocorticoid receptor. Nature of the experiment: Transrepression activity of glucocorticoid receptor in human A549 cells assessed as inhibition of IL1beta-stimulated NFkappaB-dependent E-selectin transcription by luciferase reporter gene assay. It is filed as cell-based.
For experiment [5], the target named is T2, Glucocorticoid receptor (Homo sapiens) (UniProt P04150).
T2 sequence (whole entry): T1 sequence (P04150 whole entry)
Nature of the experiment: Transrepression activity of glucocorticoid receptor in human A549 cells expressing AP-1 assessed as inhibition of PMA-induced AP-1 activity by luciferase reporter gene assay relative to Dexamethasone. The experiment is classed as cell-based. The gist of the method: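 Human A549 lung epithelial cells stably transfected with a 5×AP-1 response element luciferase reporter. AP-1 was induced with PMA (15 ng/mL), and inhibition was read as decreased luciferase.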

Experiment [6] addresses T3, Androgen receptor (Homo sapiens, UniProt P10275).
T3 sequence (P10275 whole entry): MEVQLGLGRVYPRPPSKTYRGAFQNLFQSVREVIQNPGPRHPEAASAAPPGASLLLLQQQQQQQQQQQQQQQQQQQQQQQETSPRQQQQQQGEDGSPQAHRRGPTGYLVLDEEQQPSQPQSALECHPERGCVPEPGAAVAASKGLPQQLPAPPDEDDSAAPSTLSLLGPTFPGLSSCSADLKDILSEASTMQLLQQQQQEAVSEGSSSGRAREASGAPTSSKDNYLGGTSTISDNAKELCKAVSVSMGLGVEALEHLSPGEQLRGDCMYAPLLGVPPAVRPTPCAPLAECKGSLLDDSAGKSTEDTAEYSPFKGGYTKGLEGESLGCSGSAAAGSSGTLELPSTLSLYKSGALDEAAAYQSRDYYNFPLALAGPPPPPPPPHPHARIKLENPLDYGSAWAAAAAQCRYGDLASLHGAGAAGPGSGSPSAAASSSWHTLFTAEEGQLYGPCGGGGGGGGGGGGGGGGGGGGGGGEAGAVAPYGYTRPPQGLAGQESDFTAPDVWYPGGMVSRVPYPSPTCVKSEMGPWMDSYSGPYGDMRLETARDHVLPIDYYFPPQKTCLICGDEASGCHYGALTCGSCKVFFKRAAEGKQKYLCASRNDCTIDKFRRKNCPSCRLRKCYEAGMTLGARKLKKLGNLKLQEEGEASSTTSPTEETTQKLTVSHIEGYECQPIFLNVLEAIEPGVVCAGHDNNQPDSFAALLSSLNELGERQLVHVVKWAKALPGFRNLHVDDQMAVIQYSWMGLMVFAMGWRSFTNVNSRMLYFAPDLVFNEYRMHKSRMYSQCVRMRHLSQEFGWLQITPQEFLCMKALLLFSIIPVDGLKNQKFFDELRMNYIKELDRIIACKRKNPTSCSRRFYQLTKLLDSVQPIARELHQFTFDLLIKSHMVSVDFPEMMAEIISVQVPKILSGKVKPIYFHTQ
Nature of the experiment: Binding affinity to androgen receptor by fluorescence polarization assay. The gist of the method: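 Fluorescence polarization competition of test compound against a fluorescently labelled ligand for binding to full-length receptor or its ligand-binding domain.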
On the technique in general: In fluorescence polarisation assays a small probe gives low polarisation when free and higher when bound to something large.

The target of experiment [7] is T2, Glucocorticoid receptor (Homo sapiens). Nature of the experiment: Transactivation activity of glucocorticoid receptor ligand binding domain expressed in human NP-1 Hela cells co-expressing GAL4 DNA binding domain by luciferase reporter gene assay relative to Dexamethasone. The experiment is classed as cell-based. An outline of the steps: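 HeLa NP-1 cells stably carrying a GAL4 DBD–human GR LBD chimera with a GAL4 luciferase reporter. Agonist activity was read as increased luciferase activity.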

The target of experiment [8] is T1, Glucocorticoid receptor. Nature of the experiment: Displacement of GS-red from GRapha by fluorescence polarization assay.
Experiment [9] in a line: Selectivity ratio of Ki of GRapha to Ki of androgen receptor.

Molecules are shown by their SMILES. Where only a bound is given, the exact number is not on record here.

As for `CC(C)(C(=O)Nc1nccs1)[C@@H](c1ccccc1)c1ccc(O)c(F)c1`, the EC50 (as a rule, the concentration that produces a half-maximal response) amounted to 15.9 nM in experiment [1], 119 nM in experiment [2] and 8.6 nM in [4]. For the same molecule, the Ratio Ki in experiment [3] was 66; in [9], greater than 870. Besides, the Efficacy turned out to be 79% in experiment [5] and 61% in experiment [7]. In addition, the results for the Ki in experiment [6] and in experiment [8] were 1030 nM and 0.7 nM, respectively.
On to `CC(C)(C(=O)Nc1nccs1)[C@@H](c1ccccc1)c1ccc(O)c(Br)c1`, for which the 50% effective concentration (EC50) in experiment [1] stood at 40.1 nM; in experiment [2] it was 115 nM; in [4], 8.6 nM. Moreover, the Ratio Ki is 66 in [3] and greater than 870 in experiment [9]. Further, the Efficacy was 83% in experiment [5] and 48% in [7]. For the same molecule, the Ki (commonly a measure of affinity in units of concentration, obtained from inhibition or displacement) in experiment [6] came out at 370 nM; in [8], 0.4 nM.
In the case of `CC(C)(C(=O)Nc1nccs1)[C@@H](c1ccccc1)c1ccc(O)cc1`, the EC50 in experiment [1] is 40.9 nM; in experiment [2], 372 nM; in [4] it was 29.5 nM. Further, the Ratio Ki in experiment [3] is 227; in [9] it was greater than 870. The Efficacy in [5] came out at 63%; in experiment [7], 21%. Also, the Ki amounted to 1060 nM in [6] and 1.2 nM in experiment [8].
Consider `CC(C)(C(=O)Nc1nccs1)[C@H]1c2ccccc2Oc2cc(O)ccc21`, for which the EC50 in experiment [1] came to 17.5 nM; in [2], 60.1 nM; in experiment [4] it was 9.3 nM. The results for the Ratio Ki in experiment [3] and in experiment [9] were 73 and greater than 870, respectively. Besides, the Efficacy turned out to be 81% in [5] and 30% in [7]. Further, the Ki in experiment [6] worked out at 2340 nM; in [8] it was 0.3 nM.
As for `CC(C)(C(=O)Nc1nncs1)[C@H]1c2ccccc2Oc2cc(O)ccc21`, the EC50 in experiment [1] was found to be 7.8 nM; in experiment [2], 85.7 nM; in experiment [4], 3.5 nM. Besides, the Ratio Ki in experiment [3] is 66; in experiment [9], greater than 870. Moreover, the Efficacy was 82% in experiment [5] and 46% in experiment [7]. Also, the Ki in experiment [6] was 696 nM; in experiment [8], 0.8 nM.
